Assays:
Plasma [1] = assay: Anticoagulant activity in human plasma assessed as time required for clot formation in presence of compound minus time required for clot formation in absence of compound at 0.33 mM at 37 degC; type: functional
How it was run: (§1)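 Pooled citrate plasma from four healthy donors. Thrombin reagent pre-incubated with aptamer at 0.33 mM for 5 min, then mixed with an equal volume of plasma. Clotting time (thrombin time, seconds) read at 37 °C on an automated coagulation analyser. Antithrombin effect taken as the extra clotting time over a water-added reference.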

Prothrombin = Prothrombin (Homo sapiens, UniProt P00734); assay: Binding affinity to thrombin at 37 degC by isothermal titration calorimetry
How it was run: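 ITC at 37 °C. One 0.2 µL pre-injection, discarded, then 19 × 2 µL injections. Heat of dilution from aptamer-into-buffer injections subtracted.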

Plasma [2] = assay: Anticoagulant activity in human plasma assessed as time required for clot formation at 0.33 mM at 37 degC; type: functional; how it was run: as §1
[3] = Thermodynamic stability in pH 7.0 buffer containing 100 mM Kcl, 10 mM sodium cacodylate; type: physicochemical
How it was run: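 UV melting at 295 nm over 5–95 °C at 0.2 °C/min. Samples annealed 5 min at 80 °C, then slowly cooled. Nine strand concentrations spanning 10^-5–10^-6 M, set from absorbance above 80 °C. Heating and cooling profiles recorded. Thermodynamic parameters from non-linear fitting of melting curves with a unimolecular transition model.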

Kd (Prothrombin): 300 nM
Tm [3]: 48.1 °C
SMILES: Cc1cn([C@H]2C[C@H](OP(N)(=O)OC[C@H]3O[C@@H](n4cnc5c(=O)[nH]c(N)nc54)C[C@@H]3OP(N)(=O)OC[C@H]3O[C@@H](n4cnc5c(=O)[nH]c(N)nc54)C[C@@H]3O)[C@@H](COP(N)(=O)OC[C@@H](COP(N)(=O)O[C@H]3C[C@H](n4cnc5c(=O)[nH]c(N)nc54)O[C@@H]3COP(N)(=O)O[C@H]3C[C@H](n4cnc5c(=O)[nH]c(N)nc54)O[C@@H]3COP(N)(=O)O[C@H]3C[C@H](n4cc(C)c(=O)[nH]c4=O)O[C@@H]3COP(N)(=O)O[C@H]3C[C@H](n4cnc5c(=O)[nH]c(N)nc54)O[C@@H]3COP(N)(=O)OC[C@@H](COP(N)(=O)O[C@H]3C[C@H](n4cnc5c(=O)[nH]c(N)nc54)O[C@@H]3COP(N)(=O)O[C@@H]3C[C@@H](COP(N)(=O)O[C@H]4C[C@H](n5cc(C)c(=O)[nH]c5=O)O[C@@H]4COP(N)(=O)O[C@H]4C[C@H](n5cc(C)c(=O)[nH]c5=O)O[C@@H]4COP(N)(=O)O[C@H]4C[C@H](n5cnc6c(=O)[nH]c(N)nc65)O[C@@H]4COP(N)(=O)O[C@H]4C[C@H](n5cnc6c(=O)[nH]c(N)nc65)O[C@@H]4COC(=O)CCCC[C@@H]4SC[C@@H]5NC(=O)N[C@@H]54)O[C@H]3n3cnc4c(=O)[nH]c(N)nc43)O[C@H](CO)n3ccc(=O)[nH]c3=O)O[C@H](CO)n3ccc(=O)[nH]c3=O)O2)c(=O)[nH]c1=O (some centres undefined)
Time (Plasma [1]): 9.7 s
Time (Plasma [2]): 28.7 s
